High-throughput results from PubChem BioAssay.
A selection: hits, their analogues and other compounds. The true share with any hit is near 2.4%.
Rpn11 inh = Rpn11 (PSMD14) deubiquitinase inhibitors, primary screen, biochemical, fluorescence polarization, uHTS; 26S proteasome non-ATPase regulatory subunit 14 (Homo sapiens), O00487; human 26S proteasome, Ub4-pepOG fluorescence polarization; 20S core pre-blocked with epoxomicin; inhibition, % at 20 µM; hit rate 0.59% among 360,000; AID 588493, 2011;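 active means inhibition at 20 µM, scaled to each plate's controls, above about 33%, limit read from the data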
Target sequence (O00487 whole entry, looked up): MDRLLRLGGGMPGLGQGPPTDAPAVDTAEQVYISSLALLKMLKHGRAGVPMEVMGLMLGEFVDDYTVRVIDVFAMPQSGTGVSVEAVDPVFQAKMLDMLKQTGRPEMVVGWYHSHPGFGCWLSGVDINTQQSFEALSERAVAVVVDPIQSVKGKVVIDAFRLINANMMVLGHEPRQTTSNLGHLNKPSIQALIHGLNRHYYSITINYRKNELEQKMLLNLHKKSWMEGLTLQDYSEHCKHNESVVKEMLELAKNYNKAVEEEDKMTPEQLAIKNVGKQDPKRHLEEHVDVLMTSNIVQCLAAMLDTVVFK
HNF4A DNA FP = change in binding of human HNF4A to DNA, primary screen, biochemical, fluorescence polarization, FITC-DNA. Hepatocyte nuclear factor 4-alpha (Homo sapiens), P41235. 1 h. activity change, % at 10 µM. hit rate 0.3% among 360,000; in the data active means activity change above about 30%, passing the limit was not always enough
PREPL inhibitor = PREPL enzyme inhibitors, primary screen, biochemical, fluorescence polarization. Prolyl endopeptidase-like (Homo sapiens), Q4J6C6. inhibition, % at 5.96 µM. recombinant PREPL, fluorescence polarization activity-based probe. hit rate 0.68% among 320,000; in the data active means inhibition above about 43%;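 further: 0% = enzyme with DMSO and 100% = wells lacking enzyme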
CSN deneddyl inh = inhibitors of CSN-mediated cullin deneddylation, primary screen, biochemical, fluorescence polarization, uHTS | hit rate 0.38% among 360,000 | AID 651999, 2013 | inhibition, % at 12.5 µM | Purified CSN, SCF-Nedd8-OG deneddylation;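 active means pattern-corrected inhibition above about 35%, with an unprinted fluorescence ratio check between 0.5 and 1.5, limit read from the data, passing the limit was not always enough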;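 further: 0% = enzyme with substrate and 100% = substrate without enzyme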
Target sequence (Q92905 whole entry, looked up, one chain of several): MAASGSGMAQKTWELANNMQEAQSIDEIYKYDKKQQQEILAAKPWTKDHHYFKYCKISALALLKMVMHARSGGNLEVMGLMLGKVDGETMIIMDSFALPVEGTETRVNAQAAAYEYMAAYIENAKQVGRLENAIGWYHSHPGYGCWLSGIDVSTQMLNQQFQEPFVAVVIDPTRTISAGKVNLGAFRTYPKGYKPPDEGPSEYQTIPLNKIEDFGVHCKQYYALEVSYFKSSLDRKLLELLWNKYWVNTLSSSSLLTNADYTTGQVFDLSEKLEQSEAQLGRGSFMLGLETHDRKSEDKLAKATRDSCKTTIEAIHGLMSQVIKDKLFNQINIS
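Test system: Human Csn5 produced in HEK293T cells | Compound: 12.5 µM single point | Times: 90 min, room temperature | Signal: Fluorescence polarization readout | Read-out basis: % inhibition of substrate cleavage by Csn5 | Controls: no-enzyme wells high, enzyme-with-substrate wells low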
Neddyl block = inhibitors of cullin neddylation, primary screen, biochemical, TR-FRET, uHTS, NAE and Ubc12. hit rate 0.58% among 360,000. inhibition, % at 25 µM. AID 651699, 2012; in the data active means inhibition above about 36%
Tb MetRS inh = T. brucei MetRS inhibitors, primary screen, biochemical, luminescence | methionyl-tRNA synthetase (Trypanosoma brucei brucei) | hit rate 0.4% among 360,000 | inhibition, % at 11.9 µM | purified T. brucei MetRS, ATP depletion, Kinase-Glo luminescence;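 active means inhibition above a per-plate cutoff of the control wells' mean inhibition plus 3 SD, cut at about 5.5% in these data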;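 further: 0% = DMSO wells median and 100% = median of wells with control inhibitor compound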
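Material: T. brucei methionyl-tRNA synthetase, purified; reagent: substrates ATP, L-methionine and bulk Escherichia coli tRNA; dosing: 11.9 µM single point; timing: 15 min plus 2 h at 25 °C; detection: luminescence of leftover ATP; evaluation: % inhibition; control set: DMSO-only wells as low control; replicates: singlicate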
TbMetRS confirm = T. brucei MetRS inhibitors, confirmation, biochemical, luminescence; shares compounds with Tb MetRS inh; T. brucei MetRS enzyme, luminescence (ATP depletion); hit rate 93% among 1,400; AID 624412, 2012; inhibition, % at 11.9 µM; in the data active means inhibition above about 7%
Jurkat tox = Jurkat T cell cytotoxicity, cytotoxicity control for T. brucei MetRS inhibitor project, luminescence, high throughput; shares compounds with Tb MetRS inh; Jurkat cells viability, ATP luminescence; inhibition, % at 8.3 µM; hit rate 12% among 1,400; AID 624413, 2012; in the data active means inhibition above about 15%;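 further: 0% = vehicle and 100% = reference inhibitor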
TbMetRS FP orth = T. brucei MetRS inhibitors, orthogonal assay for T. brucei MetRS inhibitor project, biochemical, fluorescence polarization; shares compounds with Tb MetRS inh; purified T. brucei MetRS; inhibition, % at 11.9 µM; hit rate 44% among 1,400; in the data active means inhibition above about 17%;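 further: 0% = vehicle wells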
The depositor's hits bear a star.

c1ccc(CN2CCC(CNc3ncnc4ccccc34)C2)cc1 (stereo unspecified) was read as Rpn11 inh -7.8, HNF4A DNA FP -0.3, CSN deneddyl inh 6.4, Neddyl block 12.5, Tb MetRS inh 6.2*, TbMetRS confirm 27.6*, Jurkat tox 26.9* and TbMetRS FP orth 16.4.
c1ccc(-c2cc3ncccc3cn2)cc1 was read as Rpn11 inh -7.1, HNF4A DNA FP -6.5, PREPL inhibitor -5.6, CSN deneddyl inh 5.4, Neddyl block 3.9 and Tb MetRS inh -0.3.
OC[C@@H]1CN(Cc2cccs2)C[C@H](n2cnc3c(NCc4ccncc4)ncnc32)O1 was read as Rpn11 inh -3.5, HNF4A DNA FP 0.6, CSN deneddyl inh -0.6, Neddyl block 5.8 and Tb MetRS inh -0.3.
`Cc1ccc(-c2cnc(C(O)c3cc(F)cc(Cl)c3)[nH]2)cc1` (stereo unspecified) gave Rpn11 inh 2.4, HNF4A DNA FP 7.9, CSN deneddyl inh 3.6, Neddyl block 12.1, Tb MetRS inh 10.4*, TbMetRS confirm 39.4*, Jurkat tox 1.7 and TbMetRS FP orth 14.5.
Screening CC(=O)Nc1ccccc1NC(=O)c1ccccc1-c1ccccc1 returned Rpn11 inh -5.2, HNF4A DNA FP 2.4, PREPL inhibitor -14.3, CSN deneddyl inh 1.0, Neddyl block -0.2, Tb MetRS inh 46.1*, TbMetRS confirm 3.1, Jurkat tox -1.1 and TbMetRS FP orth -3.7.
For O=[N+]([O-])c1ccc(NC(=S)NCCc2ccc(Cl)cc2)cc1 the results were Rpn11 inh -3.5, HNF4A DNA FP -0.8, PREPL inhibitor 11.0, CSN deneddyl inh 3.4, Neddyl block -20.6, Tb MetRS inh 6.9*, TbMetRS confirm 13.1*, Jurkat tox 35.9* and TbMetRS FP orth 47.3*.
`CCN(CC)c1ccc2cc(C(C)=O)c(=O)oc2c1` gave PREPL inhibitor 3.3, CSN deneddyl inh 96.9, Neddyl block 20.4 and Tb MetRS inh 0.1.
CO[C@@H]1CN(C)C(=O)c2cc(NC(=O)Nc3cc(F)ccc3F)ccc2OC[C@H](C)N(C(=O)c2cnccn2)C[C@@H]1C was read as HNF4A DNA FP 2.1, CSN deneddyl inh 3.5, Neddyl block -0.5, Tb MetRS inh 6.2*, TbMetRS confirm 13.6*, Jurkat tox -0.1 and TbMetRS FP orth 1.1.
COc1ccc(C(=O)OCC(=O)N2c3ccccc3CC2C)cc1S(=O)(=O)N1CCOCC1 (stereo unspecified) was read as Rpn11 inh -5.6, HNF4A DNA FP -0.5, CSN deneddyl inh -0.9, Neddyl block 1.3 and Tb MetRS inh 0.0.
`COc1ccc(C2CC(c3ccccc3O)=NN2c2ccccc2)cc1` (stereo unspecified) gave Rpn11 inh -0.3, HNF4A DNA FP -1.9, PREPL inhibitor 6.1, CSN deneddyl inh 1.8 and Tb MetRS inh -0.9.
Screening Cc1ccc(NC(=O)COC(=O)C2(c3ccc(Cl)cc3)CCCC2)cc1 returned Rpn11 inh 2.2, HNF4A DNA FP 1.7, PREPL inhibitor -13.3, CSN deneddyl inh 5.0, Neddyl block 10.7, Tb MetRS inh 6.9*, TbMetRS confirm 12.1*, Jurkat tox 3.3 and TbMetRS FP orth 11.9.
COc1ccccc1Cc1c(-c2ccco2)nc2cc(C)c(Br)c(C)n12 was read as HNF4A DNA FP 4.8, CSN deneddyl inh 26.9, Neddyl block -115.3 and Tb MetRS inh -0.6.
COc1cccc(C2c3[nH]c4ccccc4c3C[C@H]3C(=O)N(C)CC(=O)N23)c1 (stereo partly specified) was read as Rpn11 inh -1.7, HNF4A DNA FP 2.2, PREPL inhibitor -5.3, CSN deneddyl inh -4.7, Neddyl block 4.7, Tb MetRS inh 15.9*, TbMetRS confirm 30.9*, Jurkat tox 1.8 and TbMetRS FP orth 9.8.
Screening Cc1cc(C)cc(CC(=O)N2CCC2(C)C(=O)NS(=O)(=O)c2cccc(F)c2)c1 (stereo unspecified) returned Rpn11 inh -4.6, HNF4A DNA FP 0.3, CSN deneddyl inh -4.2, Neddyl block -6.4 and Tb MetRS inh 0.1.
Screening CNC(=O)COC(=O)c1ccc(Cl)c(S(=O)(=O)N2CCCC2)c1 returned Rpn11 inh -8.2, HNF4A DNA FP 2.0, PREPL inhibitor -3.8, CSN deneddyl inh 2.8, Neddyl block -1.0 and Tb MetRS inh -0.6.
CCC(=O)N1CCN(c2ccccc2NC(=S)NC(=O)c2ccco2)CC1 was read as Rpn11 inh 1.3, HNF4A DNA FP -6.5, PREPL inhibitor 7.4, CSN deneddyl inh -1.0, Neddyl block 9.1 and Tb MetRS inh -0.1.
Screening CC(C(=O)c1ccc(-c2ccccc2)cc1)[n+]1cccc(NC(=O)c2ccccc2)c1 (stereo unspecified) returned Rpn11 inh -5.2, HNF4A DNA FP 10.3, PREPL inhibitor -23.6, CSN deneddyl inh 3.5, Neddyl block -14.5 and Tb MetRS inh -0.4.
Screening C=C(C)C1CC=C(C)/C(=N/NC(=O)CNc2ccc(C)cc2C)C1 (stereo unspecified) returned Rpn11 inh -0.7, HNF4A DNA FP 1.8, PREPL inhibitor 11.3, CSN deneddyl inh -1.1, Neddyl block 3.4 and Tb MetRS inh -0.4.
For CC(CNC(=S)Nc1cc(F)cc(F)c1)CSc1ccc(Cl)cc1 (stereo unspecified) the results were Rpn11 inh 0.9, HNF4A DNA FP -1.3, PREPL inhibitor -19.4, CSN deneddyl inh 2.5, Neddyl block -2.7, Tb MetRS inh 12.8*, TbMetRS confirm 24.8*, Jurkat tox 2.2 and TbMetRS FP orth 27.5*.
Screening COc1ccc(-n2c(SCC(=O)Nc3ccc(Cl)cc3)nc(O)c(Cc3ccccc3)c2=O)cc1 returned Rpn11 inh 2.0, HNF4A DNA FP 3.2, PREPL inhibitor 3.2, CSN deneddyl inh 3.8, Neddyl block 11.4, Tb MetRS inh 47.5*, TbMetRS confirm 69.9*, Jurkat tox -9.9 and TbMetRS FP orth 34.6*.
